# Assay results from ChEMBL document CHEMBL1130127, “Synthesis, photophysical properties, in vivo photosensitizing efficacy, and human serum albumin binding properties of some novel bacteriochlorins” (J Med Chem, 1997).
# The source made the active and inactive calls. The calls are words filed in the database; no cut-off is given here.
# How the values were obtained:
# Mus musculus [1] = assay: The compound was tested in vivo for photosensitizing efficacy in DBA/2 Mice transplanted with SMT/F tumors and the activity is expressed as % response at (11-15 days) 3 hours post injection at 2.5 mg/kg concentration; assay type: functional
# In short: (§1)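 Female DBA/2 HA-DD mice, 5-7 weeks old. A 1 mm SMT-F tumor piece from a donor was trocar-implanted subcutaneously in the axilla. At about 5 mm tumor diameter, sensitizer in 1% Tween 80/water was given iv; dose was based on extinction coefficient. At 3 or 24 h after injection, restrained mice had the tumor lit with 135 J/cm2 laser light at the in vivo long-wavelength maximum. Tumor response was followed to day 30; six mice/group.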
# Albumin [2] = target: T1, Albumin (Homo sapiens, UniProt P02768); assay: Binding affinity against Human serum albumin(Site II).
# In short: (§2)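 Fluorometric titration: HSA and sensitizer fixed at 1 × 10^-6 mol/L. Site probe varied 4 × 10^-7 to 2 × 10^-6 mol/L: DNSA for site I, read at 472 nm; DP for site II, read at 476 nm; excitation 340 nm. Incubated 4 °C, pH 7.0, 4 h, dark. Bound probe taken from standard curves of free probe (water) and HSA-bound probe (2.5 × 10^-5 mol/L HSA).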
# Mus musculus [3] = assay: The compound was tested in vivo for photosensitizing efficacy in DBA/2 Mice transplanted with SMT/F tumors and the activity is expressed as % response at (6-10 days) 3 hours post injection at 1 mg/kg concentration; assay type: functional
# Mus musculus [4] = assay: The compound was tested in vivo for photosensitizing efficacy in DBA/2 Mice transplanted with SMT/F tumors and the activity is expressed as % response at (1-5 days) 3 hours post injection at 1 mg/kg concentration; assay type: functional; in short: as §1
# Mus musculus [5] = assay: The compound was tested in vivo for photosensitizing efficacy in DBA/2 Mice transplanted with SMT/F tumors and the activity is expressed as % response at (6-10 days) 24 hours post injection at 5 mg/kg concentration; No response; assay type: functional, organism-based; set-up: dose 5 mg/kg
# Mus musculus [6] = assay: The compound was tested in vivo for photosensitizing efficacy in DBA/2 Mice transplanted with SMT/F tumors and the activity is expressed as % response at (16-20 days) 3 hours post injection at 2.5 mg/kg concentration; assay type: functional; in short: as §1
# Mus musculus [7] = assay: The compound was tested in vivo for photosensitizing efficacy in DBA/2 Mice transplanted with SMT/F tumors and the activity is expressed as % response at (21-25 days) 3 hours post injection at 2.5 mg/kg concentration; assay type: functional; in short: as §1
# Mus musculus [8] = assay: The compound was tested in vivo for photosensitizing efficacy in DBA/2 Mice transplanted with SMT/F tumors and the activity is expressed as % response at (1-5 days) 3 hours post injection at 2.5 mg/kg concentration; assay type: functional; in short: as §1
# Mus musculus [9] = assay: The compound was tested in vivo for photosensitizing efficacy in DBA/2 Mice transplanted with SMT/F tumors and the activity is expressed as % response at (26-30 days) 3 hours post injection at 2.5 mg/kg concentration; assay type: functional
# Mus musculus [10] = assay: The compound was tested in vivo for photosensitizing efficacy in DBA/2 Mice transplanted with SMT/F tumors and the activity is expressed as % response at (26-30 days) 24 hours post injection at 5 mg/kg concentration; No response; assay type: functional, organism-based; set-up: dose 5 mg/kg
# Mus musculus [11] = assay: The compound was tested in vivo for photosensitizing efficacy in DBA/2 Mice transplanted with SMT/F tumors and the activity is expressed as % response at (26-30 days) 3 hours post injection at 1 mg/kg concentration; assay type: functional
# Mus musculus [12] = assay: The compound was tested in vivo for photosensitizing efficacy in DBA/2 Mice transplanted with SMT/F tumors and the activity is expressed as % response at (1-5 days) 24 hours post injection at 5.0 mg/kg concentration; No response; assay type: functional, organism-based; set-up: dose 5 mg/kg; in short: as §1
# Mus musculus [13] = assay: The compound was tested in vivo for photosensitizing efficacy in DBA/2 Mice transplanted with SMT/F tumors and the activity is expressed as % response at (11-15 days) 3 hours post injection at 1 mg/kg concentration; assay type: functional; in short: as §1
# Mus musculus [14] = assay: The compound was tested in vivo for photosensitizing efficacy in DBA/2 Mice transplanted with SMT/F tumors and the activity is expressed as % response at (16-20 days) 3 hours post injection at 1 mg/kg concentration; assay type: functional; in short: as §1
# Mus musculus [15] = assay: The compound was tested in vivo for photosensitizing efficacy in DBA/2 Mice transplanted with SMT/F tumors and the activity is expressed as % response at (6-10 days) 3 hours post injection at 2.5 mg/kg concentration; assay type: functional
# In short: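 SMT-F tumor piece (1 mm) from donor implanted subcutaneously by trocar into axilla of 5–7-week-old female DBA/2 HA-DD mice; treated at ~5 mm diameter. Sensitizer dissolved in 1% Tween 80/water, given iv; 3 h later restrained mouse's tumor illuminated with 135 J/cm2 laser light at in vivo long-wavelength absorption maximum. Tumor response scored over 30 days; six mice/group.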
# Mus musculus [16] = assay: The compound was tested in vivo for photosensitizing efficacy in DBA/2 Mice transplanted with SMT/F tumors and the activity is expressed as % response at (21-25 days) 3 hours post injection at 1 mg/kg concentration; assay type: functional; in short: as §1
# Mus musculus [17] = assay: The compound was tested in vivo for photosensitizing efficacy in DBA/2 Mice transplanted with SMT/F tumors and the activity is expressed as % response at (16-20 days) 24 hours post injection at 5 mg/kg concentration; No response; assay type: functional, organism-based; set-up: dose 5 mg/kg; in short: as §1
# Albumin [18] = target: T1, Albumin; assay: Binding affinity against Human serum albumin(Site I).; in short: as §2
# Mus musculus [19] = assay: The compound was tested in vivo for photosensitizing efficacy in DBA/2 Mice transplanted with SMT/F tumors and the activity is expressed as % response at (21-25 days) 24 hours post injection at 5 mg/kg concentration; No response; assay type: functional, organism-based; set-up: dose 5 mg/kg; in short: as §1
# Mus musculus [20] = assay: The compound was tested in vivo for photosensitizing efficacy in DBA/2 Mice transplanted with SMT/F tumors and the activity is expressed as % response at (11-15 days) 24 hours post injection at 5 mg/kg concentration; No response; assay type: functional, organism-based; set-up: dose 5 mg/kg; in short: as §1
# Mus musculus [21] = assay: The compound was tested in vivo for photosensitizing efficacy in DBA/2 Mice at (1-5 days) 3 hours post injection at 5.0 mg/kg concentration; No response; assay type: functional, organism-based; set-up: dose 5 mg/kg; in short: as §1
# Mus musculus [22] = assay: The compound was tested in vivo for photosensitizing efficacy in DBA/2 Mice transplanted with SMT/F tumors and the activity is expressed as % response (21-25 days) 3 hours post injection at 5.0 mg/kg concentration; No response; assay type: functional, organism-based; set-up: dose 5 mg/kg; in short: as §1
# Mus musculus [23] = assay: The compound was tested in vivo for photosensitizing efficacy in DBA/2 Mice transplanted with SMT/F tumors and the activity is expressed as % response (16-20 days) 3 hours post injection at 5.0 mg/kg concentration; No response; assay type: functional, organism-based; set-up: dose 5 mg/kg; in short: as §1
# Mus musculus [24] = assay: The compound was tested in vivo for photosensitizing efficacy in DBA/2 Mice transplanted with SMT/F tumors and the activity is expressed as % response (6-10 days) 3 hours post injection at 5.0 mg/kg concentration; No response; assay type: functional, organism-based; set-up: dose 5 mg/kg; in short: as §1
# Mus musculus [25] = assay: The compound was tested in vivo for photosensitizing efficacy in DBA/2 Mice transplanted with SMT/F tumors and the activity is expressed as % response (26-30 days) 3 hours post injection at 5.0 mg/kg concentration; No response; assay type: functional, organism-based; set-up: dose 5 mg/kg; in short: as §1
# Mus musculus [26] = assay: The compound was tested in vivo for photosensitizing efficacy in DBA/2 Mice transplanted with SMT/F tumors and the activity is expressed as % response (11-15 days) 3 hours post injection at 5.0 mg/kg concentration; No response; assay type: functional, organism-based; set-up: dose 5 mg/kg; in short: as §1
# T1 sequence (P02768 whole entry): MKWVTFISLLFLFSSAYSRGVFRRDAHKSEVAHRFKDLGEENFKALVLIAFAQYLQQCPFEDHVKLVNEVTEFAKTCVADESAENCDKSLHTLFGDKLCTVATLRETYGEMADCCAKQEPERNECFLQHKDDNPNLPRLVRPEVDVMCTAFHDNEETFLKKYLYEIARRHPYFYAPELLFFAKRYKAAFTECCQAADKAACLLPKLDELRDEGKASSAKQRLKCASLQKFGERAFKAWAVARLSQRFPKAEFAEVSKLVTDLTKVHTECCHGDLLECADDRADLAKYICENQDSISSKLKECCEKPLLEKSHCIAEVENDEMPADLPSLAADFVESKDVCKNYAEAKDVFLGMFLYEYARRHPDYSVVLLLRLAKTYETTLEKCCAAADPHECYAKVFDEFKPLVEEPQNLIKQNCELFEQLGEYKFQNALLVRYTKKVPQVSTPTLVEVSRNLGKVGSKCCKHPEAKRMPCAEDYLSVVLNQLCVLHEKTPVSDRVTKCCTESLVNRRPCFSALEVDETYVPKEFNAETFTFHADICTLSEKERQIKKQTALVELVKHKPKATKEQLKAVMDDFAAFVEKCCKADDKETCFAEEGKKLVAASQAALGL
smiles,measurement,setting,value
CCc1c(C)c2[nH]c1cc1[nH]c(cc3nc4c(c5nc(c2C=O)[C@@H](C)[C@@H]5CCC(=O)NC(CC(=O)OC(C)(C)C)C(=O)OC(C)(C)C)CCC4=C3C)C(=O)C1(C)CC (some centres not stated),Response,Mus musculus [1],60%
same,Binding constant,Albumin [2],500000 l M-1
same,Response,Mus musculus [3],80%
same,Response,Mus musculus [4],100%
same,Response,Mus musculus [5],inactive
same,Response,Mus musculus [6],60%
same,Response,Mus musculus [7],60%
same,Response,Mus musculus [8],100%
same,Response,Mus musculus [9],60%
same,Response,Mus musculus [10],inactive
same,Response,Mus musculus [11],50%
same,Response,Mus musculus [12],inactive
same,Response,Mus musculus [13],60%
same,Response,Mus musculus [14],60%
same,Response,Mus musculus [15],100%
same,Response,Mus musculus [16],50%
same,Response,Mus musculus [17],inactive
same,Binding constant,Albumin [18],500000 l M-1
same,Response,Mus musculus [19],inactive
same,Response,Mus musculus [20],inactive
CCc1c(C)c2[nH]c1cc1[nH]c(cc3nc4c(c5nc(c2C=O)[C@@H](C)[C@@H]5CCC(=O)OC)CCC4=C3C)C(O)(CC)C1(C)O (some centres not stated),Response,Mus musculus [21],inactive
same,Response,Mus musculus [22],inactive
same,Response,Mus musculus [23],inactive
same,Response,Mus musculus [24],inactive
same,Response,Mus musculus [25],inactive
same,Response,Mus musculus [26],inactive
same,Binding constant,Albumin [18],500000 l M-1
